In ChEMBL document CHEMBL1122743, “Structure-activity relationship study of the inhibition of adrenal cortical 11 beta-hydroxylase by new metyrapone analogues” (J Med Chem, 1984):

Target: T1, Cytochrome P450 11B1, mitochondrial (Bos taurus, UniProt P15150)
T1 sequence (P15150 whole entry): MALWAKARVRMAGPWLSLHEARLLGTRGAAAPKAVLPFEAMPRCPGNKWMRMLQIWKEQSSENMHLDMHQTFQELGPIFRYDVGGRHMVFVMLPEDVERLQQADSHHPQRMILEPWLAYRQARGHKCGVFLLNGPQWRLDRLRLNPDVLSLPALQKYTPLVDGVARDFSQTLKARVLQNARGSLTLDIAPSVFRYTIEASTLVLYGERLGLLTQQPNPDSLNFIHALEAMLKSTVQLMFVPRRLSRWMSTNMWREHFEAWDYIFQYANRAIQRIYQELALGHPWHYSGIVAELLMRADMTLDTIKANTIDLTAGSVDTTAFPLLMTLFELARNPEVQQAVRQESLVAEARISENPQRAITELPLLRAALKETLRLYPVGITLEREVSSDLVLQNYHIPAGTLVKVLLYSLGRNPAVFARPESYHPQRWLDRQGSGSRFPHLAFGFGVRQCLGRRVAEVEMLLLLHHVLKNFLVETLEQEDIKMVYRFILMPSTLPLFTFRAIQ
Test: Evaluated for inhibition of bovine adrenal cortical mitochondrial 11 beta-hydroxylase
Type: functional
Summary of the method: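 Crude lyophilized, defatted adrenal cortical mitochondria (300 µg) plus 15.0 µM purified adrenodoxin, in 0.50 mL of 50 mM potassium phosphate pH 7.40. Additions: 200 µM DOC with [3H]DOC tracer, 16 mM MgCl2, 4.6% propylene glycol, inhibitor (final 1% ethanol). Preincubated 5 min at 37 °C, then started with 1.5 mM NADPH. Products extracted into CH2Cl2, separated by TLC, counted by scintillation. Percent inhibition versus 1% ethanol controls; duplicates.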

SMILES	IC50 [µM]
CC(C(=O)c1ccccc1)c1cccnc1 (stereo not given)	7.72
CC(C)(c1cccnc1)C(Cl)c1ccccc1 (stereo not given)	1.63
CC(C)(c1cccnc1)C(Cl)c1cccnc1 (stereo not given)	7.25
CC(C)(c1cccnc1)C(O)c1ccccc1 (stereo not given)	1.53
CC(C)(c1cccnc1)C(O)c1cccnc1 (stereo not given) [METYRAPOL]	7.05
CC(C)(C(=O)c1cccnc1)c1cccnc1 [METYRAPONE]	7.83
CC(C)(Cc1cccnc1)c1cccnc1	2.64
CC(C)(c1cccnc1)C(I)c1cccnc1 (stereo not given)	5.36
CC(C)(Cc1ccccc1)c1cccnc1	0.66
O=C(Cc1cccnc1)c1ccccc1	158
CC(C)(C(=O)c1ccccc1)c1cccnc1	3.3
COC(c1cccnc1)C(C)(C)c1cccnc1 (stereo not given)	7.3
CC(C)(c1cccnc1)C(N)c1cccnc1 (stereo not given)	> 1000
CC(C)(C(=NO)c1cccnc1)c1cccnc1	4.78
CC(=O)NC(c1cccnc1)C(C)(C)c1cccnc1 (stereo not given)	87.5
